Measurements taken from ChEMBL document CHEMBL4411269, “Required Immunoproteasome Subunit Inhibition Profile for Anti-Inflammatory Efficacy and Clinical Candidate KZR-616 ((2 S,3 R)- N-(( S)-3-(Cyclopent-1-en-1-yl)-1-(( R)-2-methyloxiran-2-yl)-1-oxopropan-2-yl)-3-hydroxy-3-(4-methoxyphenyl)-2-(( S)-2-(2-morpholinoacetamido)propanamido)propenamide)” (J Med Chem, 2018).
The source made the active and inactive calls. The calls are words filed in the database; no cut-off is given here.

Legend:
PBMC [1] = assay: Cytotoxicity in human PBMC assessed as reduction in cell viability at 250 nM relative to control; assay type: cell-based
[2] = biological target: T1, Proteasome subunit beta type-8 (Homo sapiens) (UniProt P28062); assay: Inhibition of LMP7 in human PBMC at 250 nM by ELISA
T1 sequence (whole entry): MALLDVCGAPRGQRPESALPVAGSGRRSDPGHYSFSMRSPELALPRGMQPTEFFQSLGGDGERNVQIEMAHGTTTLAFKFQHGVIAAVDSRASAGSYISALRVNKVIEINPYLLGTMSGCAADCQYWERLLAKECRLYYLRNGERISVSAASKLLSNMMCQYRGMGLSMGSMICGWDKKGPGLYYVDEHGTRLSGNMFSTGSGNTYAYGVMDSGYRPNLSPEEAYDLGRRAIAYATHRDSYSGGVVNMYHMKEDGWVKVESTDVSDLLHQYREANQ
Summary of the method: (§1)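 Cryopreserved healthy-donor human PBMC in RPMI 1640 with 5% heat-inactivated FBS, exposed to compound (0.1% DMSO final) for 1 h at 37 °C, 5% CO2, then washed. Subunit-specific active-site occupancy read by ProCISE: biotinylated active-site probe binding, denaturation, streptavidin capture, subunit-specific antibody and HRP chemiluminescence. Signal normalized to protein and expressed relative to DMSO controls.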

[3] = biological target: T2, Proteasome subunit beta type-9 (Homo sapiens) (UniProt P28065); assay: Inhibition of LMP2 in human PBMC at 250 nM by ELISA; summary of the method: as §1
T2 sequence (whole entry): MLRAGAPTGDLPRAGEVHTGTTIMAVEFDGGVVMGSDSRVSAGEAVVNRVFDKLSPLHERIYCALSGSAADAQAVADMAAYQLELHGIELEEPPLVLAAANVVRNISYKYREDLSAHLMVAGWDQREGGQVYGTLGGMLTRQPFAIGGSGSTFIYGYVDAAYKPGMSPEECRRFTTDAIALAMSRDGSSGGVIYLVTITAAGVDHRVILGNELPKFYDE

[4] = biological target: T3, Proteasome subunit beta type-10 (Homo sapiens) (UniProt P40306); details: at 250 nM
T3 sequence (whole entry): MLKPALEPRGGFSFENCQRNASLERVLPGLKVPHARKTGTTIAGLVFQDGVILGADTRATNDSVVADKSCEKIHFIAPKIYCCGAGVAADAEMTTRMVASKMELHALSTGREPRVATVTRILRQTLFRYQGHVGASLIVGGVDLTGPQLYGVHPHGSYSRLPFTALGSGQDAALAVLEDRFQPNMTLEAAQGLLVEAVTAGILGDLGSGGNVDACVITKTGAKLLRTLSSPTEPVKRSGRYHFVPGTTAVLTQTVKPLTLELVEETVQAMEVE

PBMC [5] = assay: Cytotoxicity in human PBMC assessed as reduction in cell viability at 125 nM relative to control; assay type: cell-based; details: 0.125 µM
[6] = Clearance in Balb/c mouse at 2 mg/kg, iv; assay type: ADME, organism-based; details: in vivo
Summary of the method: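 Female BALB/c mice aged 7−8 weeks, given 2 mg/kg iv in 25% PEG300/WFI. Cardiac blood taken at 2, 5, 10, 20, 30, 60 and 120 min postdose into sodium heparin and processed to plasma (n = 3/time point). Proteins precipitated with acetonitrile; drug measured by LC−MS/MS. Noncompartmental analysis of mean concentrations at nominal times and target doses.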

PBMC [7] = assay: Antiinflammatory activity in human PBMC assessed as reduction in LPS-stimulated IL-6 expression at 125 nM preincubated for 1 hr followed by LPS stimulation measured after 24 hrs by ELISA; assay type: functional, cell-based
Summary of the method: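 Cryopreserved healthy-donor PBMC in RPMI 1640 with 5% heat-inactivated FBS, 250 000 cells/well. Compound (0.1% DMSO final) for 1 h at 37 °C, 5% CO2, then 4 washes with medium. Stimulated with 1 μg/mL LPS for 24 h; supernatant TNFα, IL-6 and IL-12/23p40 by electrochemiluminescent immunoassay. Mean level relative to DMSO controls, n = 6.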

PBMC [8] = assay: Antiinflammatory activity in human PBMC assessed as reduction in anti-CD3/CD28 antibody-stimulated TNF-alpha expression at 125 nM preincubated for 1 hr followed by anti-CD3/CD28 antibody stimulation measured after 24 hrs by ELISA; assay type: functional, cell-based
Summary of the method: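 Healthy-donor PBMC, thawed from cryopreservation, 250 000 cells/well in RPMI 1640/5% FBS. Pretreated 1 h at 37 °C with compound alone or combined (0.1% DMSO final), washed 4 times, then stimulated 24 h with anti-CD3 and anti-CD28 antibodies. TNFα and IFNγ in supernatants by electrochemiluminescent ELISA; expressed relative to DMSO-treated controls (n = 6).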

Mus musculus [9] = assay: In vivo inhibition of proteosome beta 5 in Balb/c mouse kidney at 20 mg/kg, iv followed by dosing repeat on day 6, 8, 11, 13 and 15 and measured on 1 hr post last dose; assay type: functional, organism-based
Summary of the method: (§2)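 BALB/c mice dosed iv bolus in 10% sulfobutyl ether−β-cyclodextrin/10 mM sodium citrate pH 3.5; tissues taken 1 h after administration. Splenocytes strained and red cells lysed; kidney frozen, then bead-homogenized. Hypotonic lysate (20 mM Tris pH 8, 5 mM EDTA) at 1 mg/mL (spleen) or 5 mg/mL (kidney) run in the ProCISE active-site ELISA. Background-subtracted, protein-normalized activity relative to vehicle animals; n = 3.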

Mus musculus [10] = assay: In vivo inhibition of MECL-1 in Balb/c mouse splenocytes at 20 mg/kg, iv followed by dosing repeat on day 6, 8, 11, 13 and 15 and co-treated with 5 mg/kg, iv KZR-504 and measured on 1 hr post last dose; assay type: functional, organism-based; summary of the method: as §2
Mus musculus [11] = assay: Antiarthritic activity in type 2 collagen antibody/LPS induced Balb/c mouse assessed as reduction in disease burden at 20 mg/kg, iv followed by dosing repeat on day 6, 8, 11, 13 and 15 and measured until day 18; assay type: functional, organism-based
Summary of the method: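 CAIA in 7−8 week old female BALB/c mice on breeder chow. Induced with 1.75 mg of a 5-antibody anti-type II collagen cocktail iv on day 0, then 25 μg LPS ip on day 3. Dosed as single iv boluses in 10% (w/v) sulfobutyl ether−β-cyclodextrin/10 mM sodium citrate (pH 3.5); vehicle-treated group included.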

[12] = Toxicity in Balb/c mouse assessed as change in body weight at 20 mg/kg, iv followed by dosing repeat on day 6, 8, 11, 13 and 15 and measured until day 18; assay type: organism-based; details: in vivo
[13] = Toxicity in Balb/c mouse assessed as effect on cage-side observations at 20 mg/kg, iv followed by dosing repeat on day 6, 8, 11, 13 and 15 and measured until day 18; assay type: organism-based; details: in vivo
[14] = biological target: T1, Proteasome subunit beta type-8 (Homo sapiens); assay: Inhibition of LMP7 in human PBMC at 125 nM by ELISA; summary of the method: as §1
[15] = biological target: T3, Proteasome subunit beta type-10 (Homo sapiens); assay: Inhibition of MECL1 in human PBMC at 125 nM by ELISA; summary of the method: as §1
[16] = Toxicity in Balb/c mouse assessed as change in body weight at 20 mg/kg, iv followed by dosing repeat on day 6, 8, 11, 13 and 15 and co-treated with 5 mg/kg, iv KZR-504 and measured until day 18; assay type: organism-based; details: in vivo

Compound | Activity (PBMC [1]) [%] | inhibition [2] | inhibition [3] | inhibition [4] | Activity (PBMC [5]) [%] | clearance [6] [L/h/kg] | Activity (PBMC [7]) | Activity (PBMC [8]) | inhibition (Mus musculus [9]) | inhibition (Mus musculus [10]) | Activity (Mus musculus [11]) | Activity [12] | Activity [13] | inhibition [14] | inhibition [15] | Activity [16]
Cc1ccc(CC[C@H](NC(=O)[C@H](Cc2ccccc2)NC(=O)[C@H](CC(C)C)NC(=O)CN2CCCCCC2)C(=O)[C@@]2(C)CO2)cc1 | 30 | Active | Active | Active |  |  |  |  |  |  |  |  |  |  |  | 
COc1ccc(C[C@H](NC(=O)[C@@H](C)NC(=O)[C@H]2CC[C@H](O)CC2)C(=O)N[C@@H](CC2=CCCC2)C(=O)[C@@]2(C)CO2)cc1 |  |  |  |  | 30 | > 4.38 | inactive | Active | Active | Active | inactive | Non-Toxic | Non-Toxic | Active | Active | Non-Toxic
